A3G deaminase: APOBEC3G DNA deaminase inhibitors, primary screen, biochemical, fluorescence, single-stranded DNA substrate, uHTS; DNA dC->dU-editing enzyme APOBEC-3G (Homo sapiens), Q9HC16; recombinant A3G, ssDNA deamination FAM/TAMRA fluorescence; inhibition, % at 20 µM; 330,000 tested, 0.28% active; AID 493012, 2011;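 active means inhibition of at least 40% at 20 µM, with no more than 30% in the related APOBEC3A deaminase screen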
CXCR6 inh: CXCR6 receptor inhibitors, primary screen, cell-based, beta-arrestin, luminescence, CHO-K1 PathHunter, 1536-well; inhibition, % at 20 µM; 360,000 tested, 0.36% active; in the data active means inhibition above about 34%, passing the limit was not always enough;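 further: antagonist mode with CXCL16 agonist at 10 nM final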
CCR6 antag: CCR6 receptor antagonists, primary screen, cell-based, CHO-K1, luminescence, beta-arrestin, uHTS | C-C chemokine receptor type 6 (Homo sapiens), P51684 | CHO-K1 CCR6 PathHunter beta-arrestin, CCL20-stimulated | inhibition, % at 20 µM | 340,000 tested, 0.49% active;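 active means compounds whose inhibition of the agonist-driven luminescence signal at 20 µM reaches about 50%, limit read from the data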;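 further: cells stimulated with CCL20 at 14 nM final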
APJ ag: agonists of human apelin receptor APJ, primary screen, CHO-K1 cells, PathHunter beta-arrestin, luminescence. 0% DMSO wells, 100% apelin. activation, % at 20 µM. 330,000 tested, 0.11% active;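 active means activation more than six SD over the plate average, tested at 20 µM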
Target sequence (P35414 whole entry, looked up): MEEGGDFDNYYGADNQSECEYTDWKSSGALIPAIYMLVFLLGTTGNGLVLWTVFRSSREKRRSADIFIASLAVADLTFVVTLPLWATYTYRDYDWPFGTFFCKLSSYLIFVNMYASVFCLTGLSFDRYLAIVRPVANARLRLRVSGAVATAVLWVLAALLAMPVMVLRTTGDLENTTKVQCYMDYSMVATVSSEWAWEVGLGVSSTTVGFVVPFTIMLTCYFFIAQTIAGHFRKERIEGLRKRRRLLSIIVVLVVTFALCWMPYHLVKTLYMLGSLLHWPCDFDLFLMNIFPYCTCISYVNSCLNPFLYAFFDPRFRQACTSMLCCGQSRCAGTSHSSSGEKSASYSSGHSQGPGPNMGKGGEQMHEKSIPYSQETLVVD
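Assay system: CHO-K1 cells stably expressing ProLink-tagged human APJ and arrestin–beta-gal acceptor. Compound dosing: 20 µM single point, 1% DMSO. Times: 16-18 h seeding, 90 min dark compound exposure, 60 min detection. Detection: beta-gal luminescence. Evaluation: APJ–arrestin association signal. Controls: negative DMSO alone, positive Apelin-13 at 10 nM.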
APJ antag: antagonists of human apelin receptor APJ, primary screen, CHO-K1 cells, beta-arrestin complementation, luminescence | P35414 | inhibition, % at 20 µM | 330,000 tested, 0.32% active;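 active means inhibition above about 40% at 20 µM, limit read from the data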;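 further: cells challenged with 10 nM apelin-13 agonist together with compound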
APOBEC3A inh: APOBEC3A ssDNA deaminase inhibitors, primary screen, selectivity assay for APOBEC3G inhibitor project, biochemical, FAM/TAMRA oligo cleavage fluorescence; DNA dC->dU-editing enzyme APOBEC-3A (Homo sapiens), P31941; recombinant A3A, FAM/TAMRA ssDNA deamination fluorescence; 330,000 tested, 0.41% active; inhibition, % at 20 µM; AID 493011, 2011;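 active means at least 40% inhibition at 20 µM here, with at most 30% in a related deaminase screen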
Target sequence (P31941 whole entry, looked up): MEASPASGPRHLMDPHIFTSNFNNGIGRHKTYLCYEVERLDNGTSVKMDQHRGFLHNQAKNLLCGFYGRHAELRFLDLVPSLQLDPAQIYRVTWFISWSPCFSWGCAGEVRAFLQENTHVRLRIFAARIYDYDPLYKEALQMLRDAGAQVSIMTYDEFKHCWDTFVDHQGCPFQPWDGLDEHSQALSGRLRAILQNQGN
CXCR6 confirm: CXCR6 receptor antagonists, confirmation, cell-based, single concentration, beta-arrestin, luminescence. shares compounds with CXCR6 inh. 700 tested, 65% active. inhibition, % at 20 µM. CHO-K1 CXCR6 PathHunter beta-arrestin. AID 602409, 2012;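 active means mean inhibition over four retests above 40%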;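 further: receptor stimulated with 10 nM CXCL16 agonist; beta-galactosidase fragment complementation upon beta-arrestin recruitment to receptor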
Of the large screens only hits and unclear results are named; the others gave an inactive call (follow-up assays come after a bar, where shown). Only some compounds are listed: those with a hit (about 1.4% of all), similar ones and a draw of the others.

COc1cc(/C=C/C(=O)N2C(=O)c3cccc(N)c3C2=O)cc(OC)c1OC	none
Cc1cccc(C(=O)Nc2ccc(C(=O)/C=C/c3cccnc3)cc2)c1	CXCR6 inh 36 (no result: A3G deaminase, APJ ag, APJ antag, APOBEC3A inh) | CXCR6 confirm 44
O=C(NCCCN1CCOCC1)c1cc2c(s1)CSC2	CXCR6 inh 44 | CXCR6 confirm inactive
COc1ccc(C(C)(C)C)cc1NC(=O)CCCN1C(=O)NC(C)(C)C1=O	none
Cc1occc1C(=O)NNC(=S)NC(=O)COc1ccc(Cl)cc1Cl	CXCR6 inh 42 | CXCR6 confirm inactive
COc1ccc(NC(=S)N(CCc2c(C)[nH]c3ccccc23)Cc2cccnc2)cc1	CXCR6 inh 37 | CXCR6 confirm inactive
O=C(NC(=S)N(CCc1ccccc1)CCc1ccccc1)c1ccco1	CXCR6 inh 39 (no result: CCR6 antag) | CXCR6 confirm 50
c1ccc(Sc2ccncc2)cc1	none (no result: A3G deaminase, CCR6 antag, APJ ag, APJ antag, APOBEC3A inh)
O=C1NC[C@H](c2ccccc2)OC(=O)[C@@H](Cc2ccc(F)cc2)CC/C=C/C[C@@H]1CC(=O)N(CCO)Cc1ccccc1	CXCR6 inh 55, CCR6 antag 62 (no result: APJ ag, APJ antag) | CXCR6 confirm 45
CN1C(=O)/C(=N/OC(=O)c2ccccc2)c2ccccc21	CXCR6 inh 40 | CXCR6 confirm inactive
O=C(Nc1ccccc1-c1ccccc1)C(c1ccccc1)c1ccccc1	none
COc1ccc(N2C[C@H](CSC)[C@@H](CC(=O)Nc3ccccc3)C2=O)cc1	CXCR6 inh 43 (no result: A3G deaminase, CCR6 antag, APJ ag, APJ antag, APOBEC3A inh) | CXCR6 confirm inactive
COc1ccc(C(=O)/C=C/C(=O)N(Cc2ccccc2)C(C(=O)NC2CCCCC2)c2ccncc2)c(O)c1 (stereo unspecified)	none
O=C(Cn1cc(C(F)(F)F)ccc1=O)N1CCc2ccccc21	none
O=C(c1ccc(Br)s1)N1CCN(c2ncccn2)CC1	CXCR6 inh 41 | CXCR6 confirm inactive
Cc1cc(C)cc(NC(=O)c2cccnc2)c1	CXCR6 inh 40 | CXCR6 confirm inactive
COC(=O)c1cc2c(C)nn(-c3ccccc3)c2s1	none
COc1ccccc1CNC(=O)C(NS(=O)(=O)c1cccc2nsnc12)C(C)C (stereo unspecified)	none
CCN1C(=O)c2ccccc2Sc2ccc(C(=O)O)cc21	none
Cc1cc([N+](=O)[O-])ccc1N	none
CCc1noc(C)c1C(=O)N(CC(C)C)c1c(N)n(Cc2ccccc2)c(=O)[nH]c1=O	none
CN1c2ccc([N+](=O)[O-])cc2N(C)C1(C)c1ccccc1 (stereo unspecified)	CXCR6 inh 43, CCR6 antag 54 | CXCR6 confirm inactive
CS(=O)(=O)c1ccc2nc(NC(=O)CN3CCN(Cc4ccccc4)CC3)sc2c1	CXCR6 inh 40 | CXCR6 confirm inactive
N#Cc1c(C#N)c(SSc2c(C#N)c(C#N)c(N)n2-c2ccccc2)n(-c2ccccc2)c1N	CXCR6 inh 101, CCR6 antag 109 (no result: A3G deaminase, APJ ag, APJ antag, APOBEC3A inh) | CXCR6 confirm 85
CC1CCN(C(=O)COC(=O)c2cc(Cl)c3c(c2)OCO3)CC1	none
Fc1ccccc1NC(=S)NNc1ncc(C(F)(F)F)cc1Cl	CXCR6 inh 50, CCR6 antag 68 | CXCR6 confirm inactive
S=c1nn[nH]c2ccccc12	none (no result: A3G deaminase, APJ ag, APJ antag, APOBEC3A inh)
CCCn1c(=O)c2sccc2n2c(CCCC(=O)NCc3cccnc3)nnc12	none
COC(=O)[C@H](CCSC)NC(=O)Nc1ccc(C)cc1C	none
FC(F)Oc1ccccc1/C=N/n1cnc2ccccc21	CXCR6 inh 50 | CXCR6 confirm inactive
O=C(NC(=S)NCc1ccccc1)c1ccccc1F	none
O=C(C[n+]1ccc(-c2ccccc2)cc1)Nc1ccc([N+](=O)[O-])cc1	none
CC1(C)Cc2ccccc2C(NNC(=O)c2ccccn2)=N1	CXCR6 inh 45 | CXCR6 confirm 41
CCOC(=O)[C@]12CCC=C1N(CCC1=CCCCC1)C(=O)[C@H](CC(=O)NCc1cccc3ccccc13)C2	none (no result: A3G deaminase, CCR6 antag, APJ ag, APJ antag, APOBEC3A inh)
O=C(N/N=C/c1ccc([N+](=O)[O-])o1)c1sc2ccccc2c1Cl	CXCR6 inh 41 | CXCR6 confirm 43
OCC1CCCCN1CC(O)COC(c1ccc(F)cc1)c1ccc(F)cc1 (stereo unspecified)	none
CCCCCCCCCCOC(=O)Cn1c(COc2ccc(Cl)cc2)[n+](C)c2ccccc21	CXCR6 inh 41 | CXCR6 confirm inactive
CCc1nc2c(OCCC3CCCCC3)cccn2c1N(C)C(=O)c1ccc(C)cc1	CXCR6 inh 42 (no result: A3G deaminase, CCR6 antag, APJ ag, APJ antag, APOBEC3A inh) | CXCR6 confirm 48
Cc1ccc(Cc2cnc(N3C(=N)SC(C)C3=O)s2)cc1 (stereo unspecified)	CXCR6 inh 53 (no result: CCR6 antag) | CXCR6 confirm 70
Cc1ccc(S(=O)(=O)ON2C(=O)c3ccccc3C2=O)c(C)c1	CXCR6 inh 67, CCR6 antag 61 (no result: A3G deaminase, APJ ag, APJ antag, APOBEC3A inh) | CXCR6 confirm inactive
COC(=O)[C@H](CCSC)NC(=O)Nc1ccc(OC)cc1OC	CXCR6 inh 77 | CXCR6 confirm inactive
O=C(NC(=S)N(Cc1ccccc1)Cc1ccccc1)c1ccccc1F	CXCR6 inh 36 | CXCR6 confirm inactive
Cc1cccc(Cc2cnc(N3C(=N)SC(C)C3=O)s2)c1 (stereo unspecified)	CXCR6 inh 53 (no result: CCR6 antag) | CXCR6 confirm 73
CC(C)(C)NC(=O)NC(=O)COC(=O)c1c(F)cccc1Cl	CXCR6 inh 40 | CXCR6 confirm inactive
COc1cccc(C(=O)NC(=S)N2CCN(c3ccc(C(F)(F)F)cc3[N+](=O)[O-])CC2)c1	CXCR6 inh 48 (no result: CCR6 antag) | CXCR6 confirm 49
CN(CC(=O)Nc1ccc(F)c(F)c1F)C(=O)C1=COCCO1	none
O=C(Nc1cccc(C(F)(F)F)c1)c1csc([C@@H]2O[C@H](CO)[C@@H](O)[C@H]2O)n1	none (no result: A3G deaminase, CCR6 antag, APJ ag, APJ antag, APOBEC3A inh)
C#CCOCCOCCOCCNc1nc(N2CCN(C(=O)[C@H]([C@@H](C)CC)n3cc(CCC(=O)O)nn3)CC2)nc(N2CCN(C(=O)[C@H](CCCCN)n3cc(CC(C)O)nn3)CC2)n1 (stereo partly specified)	none (no result: A3G deaminase, APJ ag, APJ antag, APOBEC3A inh)
O=C(CCc1ccccc1)Nc1ccc(S(=O)(=O)Nc2nccs2)cc1	none
O=C(CSc1ccc(-c2ccncc2)nn1)N1CCCC1	none
CCn1cc(-c2ccnc3cc(C(=O)O)nn23)c(C)n1	none
O=C(/C=C/c1cccnc1)c1ccc(NC(=O)c2cccc(Br)c2)cc1	none
COc1ccc(NC(=O)CSc2n[nH]c(-c3ccccc3)n2)cc1S(N)(=O)=O	none

Bioassay records deposited in PubChem BioAssay by Sanford-Burnham Center for Chemical Genomics.
